Test: Toxicity liver stage against HepG2, at 10uM
Type: cell-based
Design: test concentration 10 uM, cell line HepG2-A16-CD81EGFP
Settings: human, HepG2-A16-CD81EGFP cells; read-out: INHIBITION
Method in brief: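 Uninfected HepG2-A16-CD81EGFP cells, 3 × 10^3 per well, 1536-well, plated on prespotted compound at 10 μM final, parasite-free screening media added to match infected plates; puromycin 10 μM positive, DMSO 0.5% negative; run in parallel with 48 h PbLuc assay at 37 °C, 5% CO2; viability by CellTiter-Glo luminescence, normalized to controls.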

| SMILES | cytotoxicity at 10 µM [%] |
| --- | --- |
| CC(C)CNC[C@H]1O[C@H](Cc2cc(-c3ccccn3)on2)CC[C@@H]1O | -0.238 |
| CC(C)(C)CC(=O)N1CC[C@H]2CC(=O)N(CCc3c[nH]cn3)CC[C@H]2C1 | -3.97 |
| Cc1n[nH]c2nc(-c3cc(Br)ccc3O)cc(C(=O)O)c12 | 0.0962 |
| Cc1c(C2SCC(=O)Nc3c2c(O)nn3C2CCCC2)cnn1C (stereo not drawn) | 1.58 |
| COCC(=O)N1CCc2[nH]c(=O)ccc2C1 | 4.11 |
| O=C(NCC1CC1)c1cc2c(s1)CCN2C(=O)c1ccc(F)cc1 | 2.55 |
| CN(Cc1cccnc1)Cc1cn2c(n1)CN(C1CCOCC1)CC2 | 8.94 |
| CN(C)CCN1CCOCC2(CCCN(C(=O)c3cccc(O)c3)C2)C1 (stereo not drawn) | 11.7 |
| c1ccc(CO[C@H]2CO[C@@]3(CCCN(Cc4ccncc4)C3)C2)nc1 | 1.44 |
| Cn1cc(C[C@H]2[C@H](O)CCN2C(=O)C2CCOCC2)cn1 | 13 |
| Cc1n[nH]c2c1C(c1ccc(O)c(Cl)c1)SCC(=O)N2 (stereo not drawn) | 10.4 |
| CN(C(=O)Cn1nc(-c2cccs2)ccc1=O)C1CCS(=O)(=O)C1 (stereo not drawn) | 7.36 |
| O=C(Cn1cc(I)cn1)Nc1cccnc1 | -2.59 |
| O=C(O)CCCC(=O)Nc1cnn(COc2ccc(F)cc2Cl)c1 | 8.69 |
| O=S1(=O)NC(C2CCCN(S(=O)(=O)N3CCCC3)C2)=Nc2ccccc21 (stereo not drawn) | 2.17 |
| CNC(=O)CCc1cc(C)nc(C2CCN(C(=O)CN(C)C)CC2)c1 | -3.48 |
| COCCN1CCC1c1cc(NC2CCCC2)nc(C)n1 (stereo not drawn) | 0.994 |
| Cc1cc(Oc2ccccc2C)nc(C2CCCN2)n1 (stereo not drawn) | 1.22 |
| CC(=O)N1CCC(c2[nH]ncc2S(C)(=O)=O)CC1 | 0.752 |
| CN1CCC(c2cccc(-c3cccc(C(=O)O)c3)n2)CC1 | -6.55 |
| CCOCC(=O)N1C[C@@H](O)[C@H](NC(C)=O)C1 | -4.48 |

| SMILES | cytotoxicity at 10 µM [%] |
| --- | --- |
| NC(=O)c1cccc(CS(=O)(=O)CC(O)Cn2cccn2)c1 (stereo not drawn) | -2.45 |
| COc1ccccc1C1(CNC(=O)NCc2noc(C)n2)CC1 | -0.343 |
| CC1CCC(O)(CSc2nnnn2C)CC1 (stereo not drawn) | -8.03 |
| CCC(NC(=O)Cn1ccc(=O)n(C)c1=O)c1ccc(OC)cc1 (stereo not drawn) | 2.19 |
| CC1CN(C(=O)c2sccc2Br)CCO1 (stereo not drawn) | 5.15 |
| Cc1nc(Cn2cc(C#N)c(=O)c3ccccc32)no1 | 9.95 |
| CC1CCN(C(=O)C2CCN(S(C)(=O)=O)CC2)c2ccccc21 (stereo not drawn) | -9.28 |
| Cc1ccc(CN2CCOCC2)cc1NCc1ccsc1 | -8.84 |
| CN(C)S(=O)(=O)c1ccc(=O)n(CC2CCCCO2)c1 (stereo not drawn) | -8.58 |
| CCn1cnnc1CNC(=O)N(C)Cc1cccc(Cl)c1Cl | -16.2 |
| Cc1cc(N2CCCC2)c(C#N)c(C)n1 | 10.4 |
| COCCN1CCC(CNC(=O)c2ccnc(-n3ccnc3)c2)CC1 | -1.63 |
| Cc1ccoc1C(=O)NCCS(=O)(=O)N1CCSCC1 | -2.65 |
| CN(C)Cc1ccc(NC(=O)c2nccn3ccnc23)cc1 | -2.6 |
| COCCNS(=O)(=O)c1ccc(Cl)c(C(=O)N(C)Cc2sccc2C)c1 | -7.53 |
| Oc1cccc(CNC2CCN(CCc3ccncc3)CC2)c1 | -1.56 |
| Cc1nn(CC(=O)N2CCN(c3ncccn3)CC2)c(C)c1Cl | 0.215 |
| CC(=O)NCCNC(=O)NCc1ccc(Br)cc1Cl | 5.19 |
| Cc1nccn1-c1ncccc1NC(=O)CCOCC(C)C | -2.59 |
| Cc1n[nH]cc1CNC1(Cc2ccc(Br)cc2)CCCCC1 | 14.1 |
| CC(C)C(O)CNC(=O)Nc1cnn(Cc2ccccc2)c1 (stereo not drawn) | 6.61 |

| SMILES | cytotoxicity at 10 µM [%] |
| --- | --- |
| CCc1nc(NS(=O)(=O)c2ccc(C)cc2Cl)no1 | -1.51 |
| CC1(NC(=O)Cc2csc(C(C)(C)C)n2)CCS(=O)(=O)C1 (stereo not drawn) | -4.17 |
| CC1c2cccn2CCN1C(=O)CCCc1nc(-c2ccco2)no1 (stereo not drawn) | 7.16 |
| CN1C(=O)CC(C(=O)O)C12CCN(Cc1cc(F)ccc1Cl)CC2 (stereo not drawn) | -0.309 |
| CNS(=O)(=O)CCn1cc(-c2ccc(NC(C)=O)cc2)nn1 | -4.5 |
| CN(Cc1cnc2ccccc2c1)C(=O)C(c1ccccc1F)N(C)C (stereo not drawn) | -6.88 |
| CC(Cc1ccc2c(c1)OCO2)c1cn(CCc2c[nH]cn2)nn1 (stereo not drawn) | 8.66 |
| CC(c1ccncn1)N(C)S(=O)(=O)NCc1ccccc1 (stereo not drawn) | -81.5 |
| CN(C)C[C@@H]1CN(C(=O)c2cc(S(N)(=O)=O)ccc2F)C[C@@H]1CO | 4.83 |
| CC(C)Cc1ncc2c(n1)CN(c1nccc(NC(C)C)n1)C2 | -10.7 |
| Cc1cccc(CNC(=O)NCC2CCN(Cc3ncc[nH]3)C2)c1 (stereo not drawn) | 1.86 |
| CCc1cc(NCCNC(C)=O)nc(N2CCOCC2)n1 | 2.38 |
| Cc1cccnc1CN(C)C(C(=O)O)c1ccc(-n2cccn2)cc1 (stereo not drawn) | -4.86 |
| O=C1CCCCN1Cc1cccc(OC(F)F)c1 | 3.17 |
| Cc1cc(CN2CCC(CNC(=O)c3ccc(O)c(Cl)c3)C2)[nH]n1 (stereo not drawn) | 13.3 |
| CN(C)CCN(C)C(=O)c1cnc2c(c1)nc(-c1ccccc1Cl)n2C | 9.3 |
| CCCNCC1(O)CCCN(Cc2cccc(C)c2)C1=O (stereo not drawn) | -19.7 |
| CCOc1ccc(Cl)c(C(=O)N2CCN(CC(C)(C)O)CC2)n1 | -5.72 |
| CC(C)c1nn(C)c(N(C)C)c1CNCc1cccc2c1OCO2 | -4.66 |
| COc1ccnc(N2CCN(CC(O)CN3CCOCC3)CC2)n1 (stereo not drawn) | -3.44 |
| Cc1nccn1C1CCCN(C(=O)c2ccc3cc[nH]c3c2)C1 (stereo not drawn) | -9.69 |

| SMILES | cytotoxicity at 10 µM [%] |
| --- | --- |
| O=C(CCn1cccn1)N1CCSCC1 | -5.92 |
| Cn1cnc(S(=O)(=O)NCCCN2CCCC2=O)c1Cl | -12.1 |
| CCOc1ccnc(N2CCN(C(=O)c3ccn(C)c(=O)c3)CC2)n1 | -14.8 |
| CC(C)n1cc(CN2CCCN(C(=O)CC3CCCCC3)CC2)cn1 | -10.8 |
| CCc1nnc(CN2CCCC(c3cc(C(N)=O)[nH]n3)C2)o1 (stereo not drawn) | -12.7 |
| Cn1ccnc1CN1CCN(CC(O)c2ccccc2)CC1 (stereo not drawn) | -11.4 |
| Cc1cc(C)n(CC2CCCN2CCS(C)(=O)=O)n1 (stereo not drawn) | -3.95 |
| Cc1nnc(CN2CCN(CC(O)c3ccccc3)CC2)o1 (stereo not drawn) | -18.9 |
| Cc1nc(CN2CCOC(Cn3cccn3)C2)no1 (stereo not drawn) | -11.6 |
| CCC1CN(CC(=O)N2CCN(C(C)=O)CC2)CCN1CCOC (stereo not drawn) | -7.58 |
| COc1c(C2CCCN2CC(=O)Nc2cc(C)no2)c(C)nn1C (stereo not drawn) | -2.77 |
| Cc1nc(C2CCCN2CCCNS(C)(=O)=O)no1 (stereo not drawn) | -8.6 |
| CC(C)Oc1ncccc1CNC(=O)C1CCCN(C(=O)C2CC2)C1 (stereo not drawn) | -8.57 |
| Cc1cnn(CC2CCCN2Cc2nnsc2Cl)c1 (stereo not drawn) | -8.72 |
| O=C(CCc1nccs1)N1CCN(c2ccccc2F)CC1 | -9.42 |
| Fc1cnc(N2CCO[C@H]3[C@H](OCCN4CCCC4)CC[C@@H]32)nc1 | 1.33 |
| O=C(N[C@@H]1CN(c2ncccn2)C[C@@H]2CCCO[C@@H]21)c1cccnc1 | 11.4 |
| CN(Cc1ccncc1)C1COC2(CCN(Cc3cccs3)CC2)C1 (stereo not drawn) | -0.931 |
| CN(C)S(=O)(=O)N1CCO[C@H]2[C@H](Oc3cccnc3)CC[C@@H]21 | 4.64 |
| O=C(Nc1cccnc1)[C@H]1C[C@H]2OCC[C@H]2N(Cc2ccc(F)cc2)C1 | 0.592 |

— ChEMBL document CHEMBL4513216, “Probing the Open Global Health Chemical Diversity Library for Multistage-Active Starting Points for Next-Generation Antimalarials” (ACS Infect Dis, 2020)
